Consider four compounds from ChEMBL document CHEMBL1681759, “Synthesis and biological evaluation of benzimidazole-5-carbohydrazide derivatives as antimalarial, cytotoxic and antitubercular agents” (Bioorg Med Chem, 2011).

Converted amounts (≈) assume the structure as drawn.

Data set [1] has as its system HT-29. Put plainly: Cytotoxicity against human HT-29 cells assessed as growth inhibition after 48 hrs by sulforhodamine B assay. The format is functional. The following applies: HT-29, 48 h. In a few lines: (§1)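 Cells were exposed to serial compound dilutions in 96-well plates for 48 h at 37 °C alongside solvent controls. Growth was read colorimetrically by sulforhodamine B. GI50 is the concentration giving a 50% reduction in absorbance versus solvent-treated controls, derived by linear regression.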
On the technique in general: Sulforhodamine B stains cellular protein and so reports cell mass.

Data set [2] is described as follows: Cytotoxicity against mouse 3T3 cells assessed as growth inhibition after 48 hrs by sulforhodamine B assay. The format is cell-based. As to conditions: NIH3T3 cells. In a few lines:
as §1

Data set [3] deals with Plasmodium berghei. Kind of data set: Antimalarial activity against chloroquine-susceptible Plasmodium berghei ANKA infected in Balb-C mouse. The data set is classed as functional, organism-based. In a few lines: (§2)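 Balb-C mice (18–23 g, n = 6) were infected iv in the caudal vein with 10⁶ P. berghei ANKA-infected RBCs. Dosing started 2 h post-infection: 20 mg/kg ip once daily for 4 days, DMSO stock diluted in Saline-Tween 20 (2%). Chloroquine 25 mg/kg served as positive control; untreated mice were controls. Parasitemia was read on day 4 from Giemsa smears, and survival days were recorded.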

Data set [4] has as its system M14. Put plainly: Cytotoxicity against human M14 cells assessed as growth inhibition after 48 hrs by sulforhodamine B assay. The format is functional. The following applies: M14, 48 h. In a few lines: as §1
In data set [5] the test system is Plasmodium berghei. Kind of data set: Antimalarial activity against chloroquine-susceptible Plasmodium berghei ANKA infected in Balb-C mouse assessed as mouse survival days at 20 mg/kg, ip qd for 4 days […] relative to untreated control. The format is functional. As to conditions: route intraperitoneal.
The subject of data set [6] is Plasmodium berghei. Kind of data set: Antimalarial activity against chloroquine-susceptible Plasmodium berghei ANKA infected in Balb-C mouse assessed as inhibition parasitemia at 20 mg/kg, ip qd for 4 days […]. The data set is classed as functional. The following applies: 96 h, route intraperitoneal. In a few lines:
as §2

The test system of data set [7] is DU-145. Put plainly: Cytotoxicity against human DU145 cells assessed as growth inhibition after 48 hrs by sulforhodamine B assay. The format is functional. As to conditions: DU-145, 48 h. An outline of the steps: as §1
Data set [8] relates to NCI-H460. Kind of data set: Cytotoxicity against human H460 cells assessed as growth inhibition after 48 hrs by sulforhodamine B assay. The data set is classed as functional. The following applies: NCI-H460, 48 h. In a few lines:
as §1

The subject of data set [9] is Plasmodium berghei. Put plainly: Antimalarial activity against chloroquine-susceptible Plasmodium berghei ANKA assessed as inhibition of trophozoite extract-mediated mouse hemoglobin hydrolysis at 10 mM after 18 hrs by SDS-PAGE. The format is functional. An outline of the steps: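 Trophozoite extract came from P. berghei-infected mouse blood at 30–50% parasitemia: RBCs percoll-purified (80–70%), saponin-lysed, then freeze–thawed three times. Substrate was native haemoglobin from uninfected mouse erythrocytes lysed in water. The mix held GSH and acetate buffer (0.2 M, pH 5.4). Compound was added in DMSO and incubated 37 °C, 18 h. Reactions were stopped with reduced sample buffer.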

Data set [10] deals with MCF7. Put plainly: Cytotoxicity against human MCF7 cells assessed as growth inhibition after 48 hrs by sulforhodamine B assay. The format is functional. As to conditions: MCF7, 48 h. An outline of the steps: as §1
Data set [11] can be described thus: Inhibition of beta-hematin formation assessed as inhibition of […] polymerization at […] after 48 hrs. The data set is classed as functional. In a few lines: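 Hemin chloride (50 µL, 4 mM in DMSO) was mixed in triplicate with compound in DMSO; water or DMSO served as controls. Reaction was started with acetate buffer (0.2 M, pH 4.4) and run 37 °C for 48 h. The pellet was DMSO-washed twice, dissolved in 0.2 N NaOH, diluted 1:2 in 0.1 N NaOH, and read at 405 nm as % inhibition of FP polymerization.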

For data set [12], the system named is K562. Put plainly: Cytotoxicity against human K562 cells assessed as growth inhibition after 48 hrs by sulforhodamine B assay. The format is functional. As to conditions: K562, 48 h. An outline of the steps:
as §1

Data set [13] is described as follows: Cytotoxicity against african green monkey Vero cells assessed as growth inhibition after 48 hrs by sulforhodamine B assay. The data set is classed as cell-based. The following applies: chlorocebus sabaeus. In a few lines: as §1
The subject of data set [14] is Mycobacterium tuberculosis. Kind of data set: Antimycobacterial activity against Mycobacterium tuberculosis H37Rv after 5 days by tetrazolium microplate assay. The data set is classed as functional. The following applies: 120 h. In a few lines:
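Tetrazolium microplate assay run in 7H9GC broth. DMSO stocks (4 mg/mL) were diluted to final 0.4–25 µg/mL. Isoniazid (0.125–32 µg/mL) and rifampin (0.063–16 µg/mL) were positive controls; inoculum-only and DMSO controls were included. Plates were incubated 5 days at 37 °C, then an MTT-Tween 80 mix was added and incubation continued 24 h at 37 °C. Run in triplicate. MIC = lowest concentration preventing the yellow-to-purple colour change.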

As for `COc1cc(C(=O)NNC(=O)c2ccc3[nH]c(-c4ccc([N+](=O)[O-])o4)nc3c2)cc(OC)c1OC`, the concentration for 50% growth inhibition (GI50) (commonly the concentration at which growth is held to half of that of the control) in data set [1] is 31.2 µg/mL (≈ 64.9 µM); in [4], 15.6 µg/mL (≈ 32.5 µM); in [7], 15.6 µg/mL (≈ 32.5 µM); in [8], 31.2 µg/mL (≈ 64.9 µM); in data set [10] it was 31.2 µg/mL (≈ 64.9 µM); in data set [12], 31.2 µg/mL (≈ 64.9 µM). In addition, the GI50 at 48 h in data set [2] and in data set [13] was 31.2 µg/mL (≈ 64.9 µM) throughout. Moreover, the IC50 – broadly, the concentration that gives 50% inhibition – in data set [3] came to 14.4 µM. The Survival in data set [5] stood at 12.2 days. Also, the inhibition in vivo (commonly the share of the control response that was lost under treatment) at 20 mg/kg in [6] was 9.4%. Also, in data set [9], the inhibition (as a rule, the percentage by which the read-out fell short of the control) at 10000 µM stood at 0%. Besides, in [11], the inhibition worked out at 69.4%. For the same compound, the MIC (as a rule, the least concentration at which growth counts as inhibited) in data set [14] is more than 25 µg/mL.

Take `COc1cccc(C(=O)NNC(=O)c2ccc3[nH]c(-c4ccc([N+](=O)[O-])s4)nc3c2)c1`: the GI50 in [1] turned out to be 31.2 µg/mL (≈ 71.4 µM); in [4], 15.6 µg/mL (≈ 35.7 µM); in data set [7], 62.5 µg/mL (≈ 143 µM); in data set [8], 62.5 µg/mL (≈ 143 µM); in [10] it was 15.6 µg/mL (≈ 35.7 µM); in [12] it was 15.6 µg/mL (≈ 35.7 µM). Besides, the GI50 at 48 h in data set [2] was 15.6 µg/mL (≈ 35.7 µM); in data set [13], more than 250 µg/mL. In addition, the IC50 in data set [3] came out at 24.5 µM. In data set [5], the Survival came to 10.6 days. Also, the inhibition in vivo at 20 mg/kg in data set [6] was found to be 24.8%. Also, in data set [9], the inhibition at 10000 µM came to 13.4%. Also, the inhibition in [11] worked out at 61.6%. In data set [14], the MIC was more than 25 µg/mL.

In the case of `O=CNNC(=O)c1ccc2[nH]c(-c3ccc([N+](=O)[O-])o3)nc2c1`, the GI50 in [1] came out at 62.5 µg/mL (≈ 198 µM); in [4], 31.2 µg/mL (≈ 99.1 µM); in data set [7], 15.6 µg/mL (≈ 49.6 µM); in [8] it was 31.2 µg/mL (≈ 99.1 µM); in data set [10], 62.5 µg/mL (≈ 198 µM); in [12] it was 31.2 µg/mL (≈ 99.1 µM). Besides, the GI50 at 48 h in data set [2] and in [13] was 62.5 µg/mL (≈ 198 µM) in each case. The 50% inhibitory concentration (IC50) in data set [3] turned out to be 8.63 µM. The Survival in data set [5] was determined as 8.2 days. Also, in data set [6], the inhibition in vivo at 20 mg/kg was 25.8%. Also, the inhibition at 10000 µM in data set [9] turned out to be 24.2%. Besides, in data set [11], the inhibition was 94%. In [14], the MIC is more than 25 µg/mL.

Take `COc1cccc(C(=O)NNC(=O)c2ccc3[nH]c(-c4ccc([N+](=O)[O-])o4)nc3c2)c1`: the GI50 in data set [1] is 31.2 µg/mL (≈ 74.2 µM); in [4], 7.81 µg/mL (≈ 18.5 µM); in [7], 15.6 µg/mL (≈ 37.1 µM); in [8], 62.5 µg/mL (≈ 148 µM); in data set [10], 15.6 µg/mL (≈ 37.1 µM); in data set [12], 15.6 µg/mL (≈ 37.1 µM). For the same compound, the GI50 at 48 h in data set [2] is 15.6 µg/mL (≈ 37.1 µM); in data set [13] it was 31.2 µg/mL (≈ 74.2 µM). For the same compound, the IC50 in [3] is 13.1 µM. Moreover, the Survival in [5] turned out to be 11.8 days. Besides, the inhibition in vivo at 20 mg/kg in data set [6] was 5.98%. For the same compound, the inhibition at 10000 µM in [9] came to 2.82%. In data set [11], the inhibition was found to be 72.4%. This compound also came in with an MIC in data set [14] of 25 µg/mL (≈ 59.3 µM).
